Measured values gathered from unrelated publications.
Protocols differ between the studies behind these lines.
Target: Muscarinic acetylcholine receptor M3 (CHRM3, Homo sapiens, UniProt P20309)
Concentration: 10 µM

`CC(C)N1CCC[C@H]1CNC(=O)c1cn(C2CCCC2)c(=O)c2c1c1ccccc1n2C` has an inhibition of 12% (ligand displacement, radioligand).
`CN1CC[C@@]2(C)c3cc(OC(=O)Nc4ccccc4)ccc3N(C)[C@@H]12` gave an inhibition of 3.1% (ligand displacement, radioligand).
`c1ccc(C(NCCNC(c2ccccc2)c2ccccc2)c2ccccc2)cc1` gave an inhibition of 11% (cell-free assay).
`CCC(=NO)C(C)=Cc1ccc(F)c(C)c1` gave an inhibition of -5.75% (ligand displacement).
`COCc1c(-c2cc3cc(C)cc(OC)c3s2)c2c(N)ncnn2c1CN1CCNC(=O)C1` has an inhibition of 0% (ligand displacement, radioligand).
`Clc1ccc2c(C3CCN(CCc4c[nH]c5ccccc45)CC3)c[nH]c2c1` gave an inhibition of 61% (ligand displacement, radioligand).
`CCN(CC)CCCC[C@H](NC(=O)[C@H](CC(C)C)NC(=O)[C@H](C)NC(=O)[C@H](Cc1ccccc1)NC(=O)c1ccc(C(C)(C)C)cc1)C(=O)N[C@@H](CO)C(=O)OC` gave an inhibition of 7% (ligand displacement, radioligand).
With `Cc1ccccc1Oc1cc(-n2c(=O)cc(C(F)(F)F)[nH]c2=O)c2ccccc2c1Cl` the inhibition was -16.2% (ligand displacement).
`C[C@H](C(=O)N[C@H]1COc2ccccc2[C@@H]1S(C)(=O)=O)c1ccc(F)cc1` gave an inhibition of 12% (cell-free assay).
`COc1ccc(C(=O)NCc2cc(C(C)C)no2)cc1OC1CCN(C)CC1` gave an inhibition of 26% (ligand displacement, radioligand).
